Laboratory results taken from ChEMBL document CHEMBL1240455, “Synthesis of 5-[alkoxy-(4-nitro-phenyl)-methyl]-uridines and study of their cytotoxic activity” (Eur J Med Chem, 2010).
In brackets after ≈: the same amount, converted by molar mass.

Tests used:
CCRF-CEM [1] = test: Inhibition of DNA synthesis in human CEM cells assessed as BrDU incorporation using propidium iodide staining at IC50 concentration after 24 hrs by flow cytometry; format: functional; parameters: scale not given: the % may be the effect or the level left
Summary of the method: (§1)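 CEM cells exposed at 1× and 5× IC50 for 3, 6, 9 and 24 h, then pulsed with BrdU for 30 min at 37 °C. Cells fixed overnight in ice-cold 70% ethanol and DNA denatured in 2 M HCl for 30 min. Neutralised with 0.1 M sodium borate, then stained with anti-BrdU antibody, FITC secondary, and propidium iodide/RNase. Read by flow cytometry at 488 nm.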

CCRF-CEM [2] = test: Induction of mitotic arrest in human CEM cells assessed as pH3Ser10 positive cells at 5 times IC50 concentration after 24 hrs by flow cytometry; format: functional
CCRF-CEM [3] = test: Cell cycle arrest in human CEM cells assessed as accumulation at G0/G1 phase using propidium iodide staining at IC50 concentration after 24 hrs by flow cytometry; format: functional
CCRF-CEM [4] = test: Cytotoxicity against human CEM cells after 72 hrs by MTT assay; format: functional, cell-based
Summary of the method: (§2)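 Cells seeded at 2500–30,000 per well by cell type and pre-incubated 24 h at 37 °C, 5% CO2. Compounds dissolved in 10% DMSO, added as four-fold dilutions at time zero, tested in quadruplicate. Exposure 72 h at 37 °C, 5% CO2, 100% humidity. MTT then added for 1–4 h, formazan dissolved overnight at 37 °C, OD read at 540 nm. IC50 taken from dose-response curves relative to control wells.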

K562 [5] = test: Cytotoxicity against human paclitaxel-resistant K562 cells after 72 hrs by MTT assay; format: functional, cell-based; summary of the method: as §2
CCRF-CEM [6] = test: Inhibition of RNA synthesis in human CEM cells assessed as BrU incorporation using propidium iodide staining at 5 times IC50 concentration after 24 hrs by flow cytometry; format: functional; parameters: scale not given: the % may be the effect or the level left
Summary of the method: (§3)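 RNA synthesis measured by flow cytometry of incorporated 5-bromouridine, detected with a cross-reacting anti-BrdU antibody. CEM cells exposed at 1× and 5× IC50 for 3, 6, 9 and 24 h and pulsed for 30 min at 37 °C before harvest. Fixed 15 min in 1% paraformaldehyde/0.05% NP-40 in PBS and stored at 4 °C at least overnight. Stained with primary and FITC secondary antibodies, 30 min each at room temperature.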

CCRF-CEM [7] = test: Induction of mitotic arrest in human CEM cells assessed as pH3Ser10 positive cells at IC50 concentration after 24 hrs by flow cytometry; format: functional
CCRF-CEM [8] = test: Cell cycle arrest in human CEM cells assessed as accumulation at G0/G1 phase using propidium iodide staining at 5 times IC50 concentration after 24 hrs by flow cytometry; format: functional
Summary of the method: (§4)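 CEM T-lymphoblastic leukemia cells were exposed to compound at 1× and 5× IC50 over a 24 h interval. DNA content was measured by flow cytometry with a 488 nm laser.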

CCRF-CEM [9] = test: Cell cycle arrest in human CEM cells assessed as accumulation at S phase using propidium iodide staining at IC50 concentration after 24 hrs by flow cytometry; format: functional
CCRF-CEM [10] = test: Cell cycle arrest in human CEM cells assessed as accumulation at G2/M phase using propidium iodide staining at 5 times IC50 concentration after 24 hrs by flow cytometry; format: functional; summary of the method: as §4
CCRF-CEM [11] = test: Inhibition of DNA synthesis in human CEM cells assessed as BrDU incorporation using propidium iodide staining at 5 times IC50 concentration after 24 hrs by flow cytometry; format: functional; parameters: scale not given: the % may be the effect or the level left; summary of the method: as §1
[12] = Cytotoxicity against human CEM-DNR-B cells after 72 hrs by MTT assay; format: functional, cell-based; summary of the method: as §2
CCRF-CEM [13] = test: Inhibition of RNA synthesis in human CEM cells assessed as BrU incorporation using propidium iodide staining at IC50 concentration after 24 hrs by flow cytometry; format: functional; parameters: scale not given: the % may be the effect or the level left; summary of the method: as §3
CCRF-CEM [14] = test: Induction of apoptosis in human CEM cells using propidium iodide staining at 5 times IC50 concentration after 24 hrs by flow cytometry; format: functional
CCRF-CEM [15] = test: Cell cycle arrest in human CEM cells assessed as accumulation at S phase using propidium iodide staining at 5 times IC50 concentration after 24 hrs by flow cytometry; format: functional; summary of the method: as §4
K562 [16] = test: Cytotoxicity against human K562 cells after 72 hrs by MTT assay; format: functional, cell-based; summary of the method: as §2
A549 = test: Cytotoxicity against human A549 cells after 72 hrs by MTT assay; format: functional, cell-based; summary of the method: as §2
CCRF-CEM [17] = test: Induction of apoptosis in human CEM cells using propidium iodide staining at IC50 concentration after 24 hrs by flow cytometry; format: functional
CCRF-CEM [18] = test: Cell cycle arrest in human CEM cells assessed as accumulation at G2/M phase using propidium iodide staining at IC50 concentration after 24 hrs by flow cytometry; format: functional
Enterococcus faecalis = test: Antimicrobial activity against Enterococcus faecalis CCM 4224 after 24 hrs; format: functional; conditions: CCM 4224, 24 h
[19] = test system: Staphylococcus haemolyticus; test: Antimicrobial activity against Staphylococcus haemolyticus after 24 hrs; format: functional
Summary of the method: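 MIC taken as the lowest concentration preventing bacterial growth after 24 h incubation at 37 °C. Strains came from the Czech Collection of Microorganisms or from clinical isolates of hospital patients.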

Staphylococcus aureus [20] = test: Antimicrobial activity against methicillin-resistant Staphylococcus aureus after 24 hrs; format: functional
Staphylococcus aureus [21] = test: Antimicrobial activity against Staphylococcus aureus CCM 3953 after 24 hrs; format: functional; conditions: CCM 3953, 24 h

Row | Compound | Activity (CCRF-CEM [1]) [%] | Activity (CCRF-CEM [2]) [%] | Activity (CCRF-CEM [3]) [%] | IC50 (CCRF-CEM [4]; Homo sapiens, CCRF-CEM, 72 h) [µM] | IC50 (K562 [5]; Homo sapiens, K562, 72 h) [µM] | Activity (CCRF-CEM [6]) [%] | Activity (CCRF-CEM [7]) [%] | Activity (CCRF-CEM [9]) [%] | Activity (CCRF-CEM [11]) [%] | IC50 ([12]; Homo sapiens, 72 h) [µM] | Activity (CCRF-CEM [13]) [%] | Activity (CCRF-CEM [14]) [%] | IC50 (K562 [16]; Homo sapiens, K562, 72 h) [µM] | IC50 (A549; Homo sapiens, A549, 72 h) [µM] | Activity (CCRF-CEM [17]) [%] | Activity (CCRF-CEM [18]) [%] | IC50 (CCRF-CEM [4]; ccrf-cem) [µM] | IC50 (K562 [5]; k562) [µM] | IC50 [12] [µM] | IC50 (K562 [16]; k562) [µM] | other results
1 | Nc1nc2[nH]cnc2c(=S)[nH]1 [THIOGUANINE] | 35.32 | 0.43 | 43.42 | 2.98 | 3.9 | 48.93 | 1.21 | 49.39 | 19.82 | 9.47 | 45.84 | 18.69 | 1.54 | 2.82 | 11.27 | 7.19 |  |  |  |  | Activity (CCRF-CEM [8]): 43.58%; Activity (CCRF-CEM [10]): 9.95%; Activity (CCRF-CEM [15]): 46.47%
2 | CCCCCCCCOC(c1ccc([N+](=O)[O-])cc1)c1cn([C@@H]2O[C@H](CO)[C@@H](O)[C@H]2O)c(=O)[nH]c1=O (single isomer, unassigned; (+)) | 46.03 | 0.03 | 42.36 | 11.4 | 33.1 | 1.44 | 2.05 | 47.81 | 6.01 | 34.6 | 58.1 | 76 | 15.1 | 38.7 | 7 | 9.83 |  |  |  |  | MIC (Enterococcus faecalis): 200 µM (≈ 102 µg/mL); MIC [19]: 200 µM (≈ 102 µg/mL); MIC (Staphylococcus aureus [20]): 100 µM (≈ 50.8 µg/mL); MIC (Staphylococcus aureus [21]): 100 µM (≈ 50.8 µg/mL)
3 | CCCCCCOC(c1ccc([N+](=O)[O-])cc1)c1cn([C@@H]2O[C@H](CO)[C@@H](O)[C@H]2O)c(=O)[nH]c1=O (stereo in doubt; (+)-7f) |  |  |  | 39.8 | 141 |  |  |  |  | 131 |  |  | 58.4 | 121 |  |  |  |  |  |  | 
4 | CCCCCCOC(c1ccc([N+](=O)[O-])cc1)c1cn([C@@H]2O[C@H](CO)[C@@H](O)[C@H]2O)c(=O)[nH]c1=O (single isomer, unassigned; (-)) |  |  |  |  |  |  |  |  |  |  |  |  |  |  |  |  | 45.5 | 137 | 146 | 64.5 | IC50 (A549; a549): 156 µM
5 | CCCCCCCOC(c1ccc([N+](=O)[O-])cc1)c1cn([C@@H]2O[C@H](CO)[C@@H](O)[C@H]2O)c(=O)[nH]c1=O (stereo in doubt; (-)-8g) |  |  |  |  |  |  |  |  |  |  |  |  |  |  |  |  | 29 | 52.3 | 95.6 | 36.7 | IC50 (A549; a549): 69.9 µM
6 | Nc1nc(F)nc2c1ncn2[C@@H]1O[C@H](CO)[C@@H](O)[C@@H]1O [FLUDARABINE] | 14.12 | 0.01 | 39.66 | 19.5 | 0.26 | 8.92 | 0.28 | 40.84 | 10.37 | 1.01 | 7.62 | 74.84 | 267 | 47.4 | 62.1 | 19.5 |  |  |  |  | Activity (CCRF-CEM [8]): 42.11%; Activity (CCRF-CEM [10]): 4.95%; Activity (CCRF-CEM [15]): 52.94%
7 | CCCCCCCCCOC(c1ccc([N+](=O)[O-])cc1)c1cn([C@@H]2O[C@H](CO)[C@@H](O)[C@H]2O)c(=O)[nH]c1=O (single isomer, unassigned; (-)) | 47.38 | 0.04 | 43.38 |  |  | 1.9 | 1.74 | 47.79 | 0.95 |  | 57.26 |  |  |  |  | 8.83 | 10 | 23.9 | 33.8 | 13 | IC50 (A549; a549): 29.1 µM
8 | CCCCCCCCOC(c1ccc([N+](=O)[O-])cc1)c1cn([C@@H]2O[C@H](CO)[C@@H](O)[C@H]2O)c(=O)[nH]c1=O (stereo in doubt; (-)-8h) | 48.73 | 0.01 | 40.02 |  |  | 1.61 | 1.68 | 48.56 | 6.67 |  | 56.18 | 71 |  |  | 5 | 11.33 | 16.9 | 34.4 | 36.6 | 24.7 | IC50 (A549; a549): 39.7 µM
9 | CCCCCCCCCOC(c1ccc([N+](=O)[O-])cc1)c1cn([C@@H]2O[C@H](CO)[C@@H](O)[C@H]2O)c(=O)[nH]c1=O (stereo in doubt; (+)-7i) | 52.17 | 0.25 | 40.95 | 7.9 | 14.6 | 0.8 | 1.66 | 47.81 | 2.95 | 32.3 | 60.22 | 83 | 10.9 | 23.1 | 4 | 11.25 |  |  |  |  | MIC (Enterococcus faecalis): 50 µM (≈ 26.1 µg/mL); MIC [19]: 100 µM (≈ 52.2 µg/mL); MIC (Staphylococcus aureus [20]): 50 µM (≈ 26.1 µg/mL); MIC (Staphylococcus aureus [21]): 50 µM (≈ 26.1 µg/mL)
10 | CCCCCCCOC(c1ccc([N+](=O)[O-])cc1)c1cn([C@@H]2O[C@H](CO)[C@@H](O)[C@H]2O)c(=O)[nH]c1=O (stereo in doubt; (+)7g) |  |  |  |  | 42.8 |  |  |  |  | 104 |  |  | 33.6 | 39.8 |  |  | 12.8 |  |  |  | 
